Assay results: ChEMBL document CHEMBL1155154, “Target gene sequencing to characterize the penicillin G susceptibility of Neisseria meningitidis” (2007)
Converted amounts (≈) assume the structure as drawn.

Columns and labels:
Type in all cases: functional
Neisseria meningitidis [1] = test: Antimicrobial activity against Neisseria meningitidis isolates harboring penA 33 allele encoding PBP2 mutant
In short: (§1)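 Penicillin G MICs were determined for N. meningitidis isolates grouped by penA allele, with the PBP2 C-terminal region (amino acids 441 to 574) deduced from penA sequencing. Values are geometric mean MICs with lower and upper 95% confidence limits, calculated only for alleles represented by at least five isolates.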

Neisseria meningitidis [2] = test: Antimicrobial activity against Neisseria meningitidis isolates harboring penA 13 allele encoding PBP2 mutant; in short: as §1
Neisseria meningitidis [3] = test: Antimicrobial activity against Neisseria meningitidis isolates harboring penA 7 allele encoding PBP2 mutant; in short: as §1
Neisseria meningitidis [4] = test: Antimicrobial activity against Neisseria meningitidis isolates harboring penA 5 allele encoding PBP2 mutant; in short: as §1
Neisseria meningitidis [5] = test: Antimicrobial activity against Neisseria meningitidis isolates harboring penA 29 allele encoding PBP2 mutant; in short: as §1
Neisseria meningitidis [6] = test: Antimicrobial activity against Neisseria meningitidis isolates harboring penA 2 allele encoding PBP2 mutant; in short: as §1
Neisseria meningitidis [7] = test: Antimicrobial activity against Neisseria meningitidis isolates harboring penA 30 allele encoding PBP2 mutant; in short: as §1
Neisseria meningitidis [8] = test: Antimicrobial activity against Neisseria meningitidis isolates harboring penA 19 allele encoding PBP2 mutant; in short: as §1
Neisseria meningitidis [9] = test: Antimicrobial activity against Neisseria meningitidis isolates harboring penA 81 allele encoding PBP2 mutant; in short: as §1
Neisseria meningitidis [10] = test: Antimicrobial activity against Neisseria meningitidis isolates harboring penA 52 allele encoding PBP2 mutant; in short: as §1
Neisseria meningitidis [11] = test: Antimicrobial activity against Neisseria meningitidis isolates harboring penA 3 allele encoding PBP2 mutant; in short: as §1
Neisseria meningitidis [12] = test: Antimicrobial activity against Neisseria meningitidis isolates harboring penA 23 allele encoding PBP2 mutant; in short: as §1
Neisseria meningitidis [13] = test: Antimicrobial activity against Neisseria meningitidis isolates harboring penA 18 allele encoding PBP2 mutant; in short: as §1
Neisseria meningitidis [14] = test: Antimicrobial activity against Neisseria meningitidis isolates harboring penA 17 allele encoding PBP2 mutant; in short: as §1
Neisseria meningitidis [15] = test: Antimicrobial activity against Neisseria meningitidis isolates harboring penA 20 allele encoding PBP2 mutant; in short: as §1
Neisseria meningitidis [16] = test: Antimicrobial activity against Neisseria meningitidis isolates harboring penA 11 allele encoding PBP2 mutant; in short: as §1
Neisseria meningitidis [17] = test: Antimicrobial activity against Neisseria meningitidis isolates harboring penA 16 allele encoding PBP2 mutant; in short: as §1
Neisseria meningitidis [18] = test: Antimicrobial activity against Neisseria meningitidis isolates harboring penA 12 allele encoding PBP2 mutant; in short: as §1
Neisseria meningitidis [19] = test: Antimicrobial activity against Neisseria meningitidis isolates harboring penA 57 allele encoding PBP2 mutant; in short: as §1
Neisseria meningitidis [20] = test: Antimicrobial activity against Neisseria meningitidis isolates harboring penA 27 allele encoding PBP2 mutant; in short: as §1
Neisseria meningitidis [21] = test: Antimicrobial activity against Neisseria meningitidis isolates harboring penA 1 allele encoding PBP2 mutant; in short: as §1
Neisseria meningitidis [22] = test: Antimicrobial activity against Neisseria meningitidis isolates harboring penA 25 allele encoding PBP2 mutant; in short: as §1
Neisseria meningitidis [23] = test: Antimicrobial activity against Neisseria meningitidis isolates harboring penA 83 allele encoding PBP2 mutant; in short: as §1
Neisseria meningitidis [24] = test: Antimicrobial activity against Neisseria meningitidis isolates harboring penA 22 allele encoding PBP2 mutant; in short: as §1
Neisseria meningitidis [25] = test: Antimicrobial activity against Neisseria meningitidis isolates harboring penA 42 allele encoding PBP2 mutant; in short: as §1
Neisseria meningitidis [26] = test: Antimicrobial activity against Neisseria meningitidis isolates harboring penA 9 allele encoding PBP2 mutant; in short: as §1
Neisseria meningitidis [27] = test: Antimicrobial activity against Neisseria meningitidis isolates harboring penA 4 allele encoding PBP2 mutant; in short: as §1
Neisseria meningitidis [28] = test: Antimicrobial activity against Neisseria meningitidis isolates harboring penA 14 allele encoding PBP2 mutant; in short: as §1
Neisseria meningitidis [29] = test: Antimicrobial activity against Neisseria meningitidis isolates harboring penA 34 allele encoding PBP2 mutant; in short: as §1
Neisseria meningitidis [30] = test: Antimicrobial activity against Neisseria meningitidis isolates harboring penA 111 allele encoding PBP2 P551 mutant; in short: as §1
Neisseria meningitidis [31] = test: Antimicrobial activity against Neisseria meningitidis isolates harboring penA 15 allele encoding PBP2 mutant; in short: as §1

CC1(C)S[C@@H]2[C@H](NC(=O)Cc3ccccc3)C(=O)N2[C@H]1C(=O)O [PENICILLIN G]
MIC (Neisseria meningitidis [1]): 0.125 µg/mL (≈ 0.374 µM) | MIC (Neisseria meningitidis [2]): 0.125 µg/mL (≈ 0.374 µM) | MIC (Neisseria meningitidis [3]): 0.064 µg/mL (≈ 0.191 µM) | MIC (Neisseria meningitidis [4]): 0.015 µg/mL (≈ 0.0449 µM) | MIC (Neisseria meningitidis [5]): 0.094 µg/mL (≈ 0.281 µM) | MIC (Neisseria meningitidis [6]): 0.015 µg/mL (≈ 0.0449 µM) | MIC (Neisseria meningitidis [7]): 0.125 µg/mL (≈ 0.374 µM) | MIC (Neisseria meningitidis [8]): 0.064 µg/mL (≈ 0.191 µM) | MIC (Neisseria meningitidis [9]): 0.19 µg/mL (≈ 0.568 µM) | MIC (Neisseria meningitidis [10]): 0.064 µg/mL (≈ 0.191 µM) | MIC (Neisseria meningitidis [11]): 0.004 µg/mL (≈ 0.012 µM) | MIC (Neisseria meningitidis [12]): 0.064 µg/mL (≈ 0.191 µM) | MIC (Neisseria meningitidis [13]): 0.094 µg/mL (≈ 0.281 µM) | MIC (Neisseria meningitidis [14]): 0.125 µg/mL (≈ 0.374 µM) | MIC (Neisseria meningitidis [15]): 0.094 µg/mL (≈ 0.281 µM) | MIC (Neisseria meningitidis [16]): 0.094 µg/mL (≈ 0.281 µM) | MIC (Neisseria meningitidis [17]): 0.047 µg/mL (≈ 0.141 µM) | MIC (Neisseria meningitidis [18]): 0.064 µg/mL (≈ 0.191 µM) | MIC (Neisseria meningitidis [19]): 0.008 µg/mL (≈ 0.0239 µM) | MIC (Neisseria meningitidis [20]): 0.032 µg/mL (≈ 0.0957 µM) | MIC (Neisseria meningitidis [21]): 0.008 µg/mL (≈ 0.0239 µM) | MIC (Neisseria meningitidis [22]): 0.064 µg/mL (≈ 0.191 µM) | MIC (Neisseria meningitidis [23]): 0.023 µg/mL (≈ 0.0688 µM) | MIC (Neisseria meningitidis [24]): 0.023 µg/mL (≈ 0.0688 µM) | MIC (Neisseria meningitidis [25]): 0.094 µg/mL (≈ 0.281 µM) | MIC (Neisseria meningitidis [26]): 0.064 µg/mL (≈ 0.191 µM) | MIC (Neisseria meningitidis [27]): 0.032 µg/mL (≈ 0.0957 µM) | MIC (Neisseria meningitidis [28]): 0.064 µg/mL (≈ 0.191 µM) | MIC (Neisseria meningitidis [29]): 0.032 µg/mL (≈ 0.0957 µM) | MIC (Neisseria meningitidis [30]): 0.094 µg/mL (≈ 0.281 µM) | MIC (Neisseria meningitidis [31]): 0.094 µg/mL (≈ 0.281 µM)
